Experimental data taken from ChEMBL document CHEMBL1138557, “Synthesis and anticonvulsant activity of some substituted 1,2,4-thiadiazoles” (Eur J Med Chem, 2009).
Active and inactive are the calls of the source. The calls are words filed in the database; no cut-off is given here.

Key:
[1] = system: Mus musculus; assay: Anticonvulsant activity in albino CF1 mouse assessed as inhibition of pentylenetetrazole-induced seizures in half or more of mouse at 300 mg/kg, ip after 4 hrs by scPTZ test; type: functional, organism-based; design: dose 300 mg/kg
Outline: (§1)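 Male CF-1 albino mice (18-25 g), groups of 4. Compound suspended in 0.5% methyl cellulose-water or PEG, given i.p. at 30, 100 and 300 mg/kg. Seizures induced by maximal electroshock (MES) or subcutaneous pentylenetetrazole (scPTZ), tested 0.5 and 4 h after dosing.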

[2] = system: Mus musculus; assay: Neurotoxicity in ip dosed albino CF1 mouse assessed as minimum drug concentration required for motor impairment in half or more of mouse after 0.5 hrs by rotarod test; type: toxicity, organism-based; conditions: in vivo
Outline: (§2)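 Motor impairment was tested on a rotorod in mice trained to stay on a rod of 3.2 cm diameter turning at 10 rev/min. Compound given i.p. at 30, 100 or 300 mg/kg, groups of 4, read at 0.5 and 4 h. Neurotoxicity was scored as failure to keep balance for at least 1 min in each of three trials. Value is the minimum dose affecting half or more of the animals.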

[3] = system: Mus musculus; assay: Neurotoxicity in ip dosed albino CF1 mouse assessed as minimum drug concentration required for motor impairment in half or more of mouse after 4 hrs by rotarod test; type: toxicity, organism-based; conditions: in vivo; outline: as §2
[4] = system: Mus musculus; assay: Anticonvulsant activity in ip dosed albino CF1 mouse assessed as minimum drug concentration required for inhibition of maximal electroshock-induced seizure in half or more of mouse after 0.5 hrs by MES test; type: functional; outline: as §1
[5] = system: Mus musculus; assay: Anticonvulsant activity in albino CF1 mouse assessed as minimum inhibition of maximal electroshock-induced seizure in half or more of mouse at 300 mg/kg, ip after 4 hrs by MES test; type: functional, organism-based; design: dose 300 mg/kg; outline: as §1
[6] = system: Mus musculus; assay: Anticonvulsant activity in ip dosed albino CF1 mouse assessed as minimum drug concentration required for inhibition of pentylenetetrazole-induced seizures in half or more of mouse after 0.5 hrs by scPTZ test; type: functional; outline: as §1
[7] = system: Mus musculus; assay: Anticonvulsant activity in albino CF1 mouse assessed as inhibition of pentylenetetrazole-induced seizures in half or more of mouse at 300 mg/kg, ip after 0.5 hrs by scPTZ test; type: functional, organism-based; design: dose 300 mg/kg; outline: as §1
[8] = system: Rattus norvegicus; assay: Sedative-hypnotic activity in phenobarbitone-activated albino Sprague-Dawley rat assessed as increase in sleeping time at 100 mg/kg pretreated for 30 mins before phenobarbitone sodium challenge relative to control; type: functional
Outline: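 Compound dissolved in PEG and given at 100 mg/kg to groups of six animals. Phenobarbitone sodium was injected 30 min later. Sleep duration was recorded in minutes (mean ± SEM) and expressed as % increase over a phenobarbitone-only control.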

[9] = system: Mus musculus; assay: Neurotoxicity in albino CF1 mouse assessed as motor impairment at 300 mg/kg, ip after 4 hrs by rotarod test; type: toxicity, organism-based; design: dose 300 mg/kg, route intraperitoneal; conditions: in vivo; outline: as §2
[10] = system: Mus musculus; assay: Anticonvulsant activity in ip dosed albino CF1 mouse assessed as minimum drug concentration required for inhibition of maximal electroshock-induced seizure in half or more of mouse after 4 hrs by MES test; type: functional; outline: as §1
[11] = system: Mus musculus; assay: Neurotoxicity in albino CF1 mouse assessed as motor impairment at 300 mg/kg, ip after 0.5 hrs by rotarod test; type: toxicity, organism-based; design: dose 300 mg/kg, route intraperitoneal; conditions: in vivo; outline: as §2
[12] = system: Mus musculus; assay: Anticonvulsant activity in albino CF1 mouse assessed as minimum inhibition of maximal electroshock-induced seizure in half or more of mouse at 300 mg/kg, ip after 0.5 hrs by MES test; type: functional, organism-based; design: dose 300 mg/kg; outline: as §1

Row | Structure (SMILES) | Activity [1] | Activity [2] [mg/kg] | Activity [3] [mg/kg] | Activity [4] [mg/kg] | Activity [5] | Activity [6] [mg/kg] | Activity [7] | Activity [8] [%] | Activity [9] | Activity [10] [mg/kg] | Activity [11] | Activity [12]
1 | NC(=O)N1c2ccccc2C=Cc2ccccc21 [CARBAMAZEPINE] | inactive | 100 | 300 | 30 | inactive | 100 |  |  |  |  |  | 
2 | c1ccc2c(Nc3nsc(Nc4cccc5ccccc45)n3)cccc2c1 | inactive | 300 |  | 100 |  |  | inactive | 22.7 | Non-toxic | 300 |  | 
3 | O=c1snc(Nc2ccccn2)n1-c1ccccn1 | inactive | 100 |  | 300 | inactive |  | inactive |  | Non-toxic |  |  | 
4 | c1cc(Nc2nsc(Nc3ccncc3)n2)ccn1 | inactive | 100 |  | 300 | inactive |  | inactive |  | Non-toxic |  |  | 
5 | O=C1NC(=O)C(c2ccccc2)(c2ccccc2)N1 [PHENYTOIN] | inactive | 100 | 100 | 30 |  |  | inactive |  |  | 100 |  | 
6 | O=c1snc(Nc2ncccn2)n1-c1ncccn1 | inactive |  |  | 300 | inactive |  | inactive |  | Non-toxic |  | Non-toxic | 
7 | Fc1ccc(Nc2nsc(Nc3ccc(F)cc3)n2)cc1 | inactive | 100 |  | 100 |  |  | inactive |  | Non-toxic | 300 |  | 
8 | O=c1snc(Nc2ccc(F)cc2)n1-c1ccc(F)cc1 | inactive | 300 |  | 100 | inactive |  | inactive | 17.7 | Non-toxic |  |  | 
9 | c1ccc(Nc2nsc(Nc3ccccn3)n2)nc1 | inactive | 100 |  | 300 | inactive |  | inactive |  | Non-toxic |  |  | 
10 | CCOc1ccc(Nc2nsc(=O)n2-c2ccc(OCC)cc2)cc1 | inactive | 300 | 300 | 100 |  | 300 |  | 67.1 |  | 300 |  | 
11 | O=c1snc(Nc2cccnc2)n1-c1cccnc1 | inactive | 100 |  | 300 | inactive |  | inactive |  | Non-toxic |  |  | 
12 | O=c1snc(Nc2cccc3ccccc23)n1-c1cccc2ccccc12 | inactive | 300 |  | 100 |  |  | inactive | 16.4 | Non-toxic | 300 |  | 
13 | O=c1snc(Nc2ccncc2)n1-c1ccncc1 | inactive | 100 |  | 300 | inactive |  | inactive |  | Non-toxic |  |  | 
14 | c1cnc(Nc2nsc(Nc3ncccn3)n2)nc1 | inactive | 300 |  |  | inactive |  | inactive | 59.5 | Non-toxic |  |  | inactive
15 | c1cncc(Nc2nsc(Nc3cccnc3)n2)c1 | inactive | 100 |  | 300 | inactive |  | inactive |  | Non-toxic |  |  | 
16 | CCOc1ccc(Nc2nsc(Nc3ccc(OCC)cc3)n2)cc1 | inactive | 300 | 300 | 100 |  |  | inactive | 36.7 |  | 300 |  | 
